Consider 15 compounds from PubChem BioAssay.

Assay [1] in a line: inhibitors of TNFa-induced NFkB p65 translocation, primary screen, imaging, HUVEC, MLSMR starter and 10KST1 sets (AID 438;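 active = inhibition above 20% together with a positive visual image hit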;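 note: compound added about 3h40 before a 20 min TNFalpha stimulation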;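 for inhibition: signal is the nuclear over cytoplasmic p65 intensity ratio per well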). The note with it: HUVEC TNFa-induced p65 nuclear translocation; cell count: measured here: nuclei count (cytotoxicity indicator), at 2.08 µM; inhibition: at 2 µM, stronger effect = higher value, 0% TNFa-plus-vehicle, 100% no-TNFa wells.
Assay [2] can be described thus: inhibitors of mutant huntingtin aggregation, primary screen, imaging, exon1htt(103Q)mCFP cells, high-content imaging (AID 483;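 active = visual image review flags a hit and inhibition of aggregation exceeds 20%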;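 note: compound exposure lasted 3 days before fixation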;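 for nuclei count: percent of the per-plate median nuclei count of sample wells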). The note with it: exon1htt(103Q)mCFP cell line, aggregate imaging, at 2 µM; inhibition of aggregation: stronger effect = higher value; nuclei count: measured here: cell count, toxicity.
Assay [3] can be described thus: inhibitors of E-selectin induction by TNFa, primary screen, imaging, HUVEC, immunofluorescence, MLSMR starter and 10KST1 sets (AID 487;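 active = visually confirmed hit in the image check and inhibition above 20%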;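 for inhibition: signal is fraction of cell area covered by stained E-selectin grains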;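 for nuclei count: 100% = median nuclei count of all wells on the same plate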). Particulars: HUVEC TNFalpha-induced E-selectin immunofluorescence imaging, at 2 µM; inhibition: stronger effect = higher value; nuclei count: measured here: cell number, toxicity.
For assay [4], the target named is Voltage-gated potassium channel subunit beta-2 (Rattus norvegicus) (UniProt P62483). Description: KvBeta enzyme negative modulators, primary screen, biochemical, NADPH fluorescence (AID 622;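 active = fluorescence slope higher than the sample average by over 3 SD, cut at about -0.22 in these data, passing the limit was not always enough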;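 note: slope of raw intensity against log time taken from 70 to 1610 s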). Particulars: recombinant KvBeta, 4-cyanobenzaldehyde reduction, at 10 µM, stronger effect = higher value.
Chain of Voltage-gated potassium channel subunit beta-2 (Rattus norvegicus) (P62483 whole entry, looked up): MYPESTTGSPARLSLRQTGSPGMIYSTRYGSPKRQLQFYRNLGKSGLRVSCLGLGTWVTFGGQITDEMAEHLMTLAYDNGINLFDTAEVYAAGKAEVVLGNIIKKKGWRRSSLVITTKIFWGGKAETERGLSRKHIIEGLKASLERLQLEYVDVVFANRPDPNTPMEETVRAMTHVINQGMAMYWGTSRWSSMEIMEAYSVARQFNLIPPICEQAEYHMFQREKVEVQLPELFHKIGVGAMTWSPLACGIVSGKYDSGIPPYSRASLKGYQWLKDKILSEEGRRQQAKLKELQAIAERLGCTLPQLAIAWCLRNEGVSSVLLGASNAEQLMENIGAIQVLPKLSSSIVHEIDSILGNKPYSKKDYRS
Assay [5] shares this target. Description: KvBeta positive modulators, primary screen, biochemical, NADPH fluorescence (AID 623;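 active = NADPH fluorescence slope more negative than the mean of all samples by about 3 SD, 99.7% confidence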;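 note: fluorescence intensity change per second fitted from 20 to 320 s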). Particulars: Recombinant KvBeta, NADPH fluorescence decrease slope, 10 min; at 10 µM; stronger effect = lower value.
The target in assay [6] is Muscarinic acetylcholine receptor M4 (Homo sapiens) (UniProt P08173). Description: compounds altering M4/GIRK thallium flux, either direction, primary screen, M4 allosteric agonist project, cell-based, HEK293 M4/GIRK, BTC-AM (AID 625;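 active = fluorescence slope after compound addition differing from the mean of all tested samples at 99.7% confidence, mostly higher but some lower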;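 note: thallium influx through GIRK channels coupled to M4 in HEK293 cells with BTC-AM dye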). Particulars: at 10 µM, actives lie on both sides. The gist of the method: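 Material: HEK293 cells with M4 receptor and GIRK channels; Times: cells overnight at 37 °C, BTC-AM loading 1 h, reads 2 min total; Technique: kinetic BTC-AM fluorescence sampled at 1 Hz, 10 s pre-addition baseline; Read-out basis: slope over 15–24 s of trace normalized to starting intensity; Controls: carbachol positive, DMSO negative.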
Chain of Muscarinic acetylcholine receptor M4 (Homo sapiens) (P08173 whole entry, looked up): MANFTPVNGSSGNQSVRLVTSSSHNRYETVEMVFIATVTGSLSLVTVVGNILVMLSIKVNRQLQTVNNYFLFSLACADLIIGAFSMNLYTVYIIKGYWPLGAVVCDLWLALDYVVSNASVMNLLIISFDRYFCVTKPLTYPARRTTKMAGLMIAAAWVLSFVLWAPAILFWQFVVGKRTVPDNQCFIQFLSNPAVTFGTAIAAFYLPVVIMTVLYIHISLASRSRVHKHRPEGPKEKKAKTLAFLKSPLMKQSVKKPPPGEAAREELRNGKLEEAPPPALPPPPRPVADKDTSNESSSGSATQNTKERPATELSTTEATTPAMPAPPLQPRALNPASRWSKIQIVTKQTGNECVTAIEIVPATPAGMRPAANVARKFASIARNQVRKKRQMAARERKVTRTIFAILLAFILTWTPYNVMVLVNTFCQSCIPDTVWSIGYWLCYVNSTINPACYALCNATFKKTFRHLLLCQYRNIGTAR

A short description of assay [7]: inhibitors of Sendai virus-induced IRF3 signaling, primary screen, TLR/RLR signaling modifier project, cell-based, Sendai virus stimulus, luciferase, 10K MLSCN set (AID 602276;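 active = inhibition at or above 50% at 10 µM; inactive = inhibition below 50%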;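 note: firefly luciferase from ISG56 promoter only with Renilla not read in this screen; 0% = Sendai virus plus DMSO and 100% = medium plus DMSO without virus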). The note with it: HEK293 RL24 IRF3 luciferase reporter, at 10 µM, stronger effect = higher value. Background: A reporter such as luciferase makes a cellular process visible.
A short description of assay [8]: inhibitors of poly I:C-induced TLR3 signaling, primary screen, cell-based, poly I:C stimulus, luciferase, 10K MLSCN set (AID 602277). The note with it: HEK293-TLR3 RL24 IRF3 luciferase reporter, at 10 µM, stronger effect = higher value.

Active and inactive are the calls of the source.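 Rule for the calls, unless noted: active = inhibition of the reporter signal at or above 50%; inactive = inhibition below 50%.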

As to `O=C(Nc1cc(C(F)(F)F)ccc1Cl)c1cc(C2CC2)on1`, the cell count in assay [1] worked out at 404. Besides, the inhibition – broadly, the drop in the measured response relative to a control, in per cent – was -3.9% (inactive) in assay [1], -25.8% (inactive) in assay [3], 21.5% (inactive) in assay [7] and 27.4% (inactive) in assay [8]. Further, the inhibition of aggregation in assay [2] was -8.1% (inactive). Also, the nuclei count in assay [2] was 102%; in assay [3], 61.5%. In addition, the figures for the fluorescence slope in assay [4] and in assay [6] were -0.45 (inactive) and 0.00518 (inactive), respectively. Besides, in assay [5], the NADPH fluorescence slope is -5.4e-05 (inactive).

Regarding `O=C(CN1C(=O)c2cccc3cccc1c23)N1CCN(c2ccccc2)CC1`, in assay [1], the cell count worked out at 512. The inhibition in assay [1] is -50% (inactive); in assay [3], -27.9% (inactive); in assay [7], -2.31% (inactive); in assay [8], 2.78% (inactive). The inhibition of aggregation in assay [2] was 2.8% (inactive). Also, the nuclei count in assay [2] came to 108%; in assay [3], 101%. For the same compound, the fluorescence slope in assay [4] is -0.127 (inactive); in assay [6], 0.00738 (inactive). Further, in assay [5], the NADPH fluorescence slope was -6.1e-06 (inactive).

As for `N#CCSc1nc(-c2ccccc2)cs1`, the cell count in assay [1] was found to be 371. Also, the inhibition in assay [1] is 5% (inactive); in assay [3], -25.1% (inactive); in assay [7], -34.5% (inactive); in assay [8] it was -75.5% (inactive). Moreover, the inhibition of aggregation in assay [2] was 1.3% (inactive). Moreover, the nuclei count is 103% in assay [2] and 109% in assay [3]. The results for the fluorescence slope in assay [4] and in assay [6] were -0.566 (inactive) and 0.0051 (inactive), respectively. Moreover, the NADPH fluorescence slope in assay [5] was -1.8e-05 (inactive).

Turning to `CCOC(=O)N1CCN(C(=O)C2CC(=O)N(Cc3ccc(OC)cc3)C2)CC1` (stereo not given), the cell count in assay [1] was determined as 607. In addition, the inhibition in assay [1] is -14.6% (inactive); in assay [3], -28.6% (inactive); in assay [7], 13.3% (inactive); in assay [8], 18.5% (inactive). For the same compound, in assay [2], the inhibition of aggregation was -1.6% (inactive). In addition, the nuclei count in assay [2] came to 112%; in assay [3], 111%. For the same compound, the fluorescence slope is -0.566 (inactive) in assay [4] and 0.0052 (inactive) in assay [6]. In assay [5], the NADPH fluorescence slope was -1e-05 (inactive).

Consider `CCOC(=O)c1ccc(NS(=O)(=O)c2ccc(SC)cc2)cc1`, for which the cell count in assay [1] worked out at 643. In addition, the inhibition in assay [1] is -9% (inactive); in assay [3] it was -21.6% (inactive); in assay [7], 13.8% (inactive); in assay [8] it was 16.1% (inactive). Besides, the inhibition of aggregation in assay [2] is 4.8% (inactive). In addition, the nuclei count amounted to 89% in assay [2] and 88.3% in assay [3]. The fluorescence slope was -0.48 (inactive) in assay [4] and 0.00382 (inactive) in assay [6]. For the same compound, the NADPH fluorescence slope in assay [5] was -4.9e-05 (inactive).

For `COc1ccc(N2C(=O)C(Cl)=C(Nc3c(C)n(C)n(-c4ccccc4)c3=O)C2=O)cc1`, the cell count in assay [1] worked out at 607. Further, the inhibition was -22.9% (inactive) in assay [1], -23.5% (inactive) in assay [3], 7.07% (inactive) in assay [7] and 12.3% (inactive) in assay [8]. Besides, in assay [2], the inhibition of aggregation is -20.7% (inactive). The values for the nuclei count in assay [2] and in assay [3] were 95.1% and 102%, respectively. Moreover, the fluorescence slope in assay [4] is -0.449 (inactive); in assay [6], 0.00622 (inactive). The NADPH fluorescence slope in assay [5] was 3.3e-05 (inactive).

As to `Cc1cc(NC(=O)C23CCC(C)(c4nc5cc(Cl)c(Cl)cc5nc42)C3(C)C)no1` (stereo not given), the cell count in assay [1] worked out at 409. Also, the inhibition in assay [1] is 4.3% (inactive); in assay [3], -116% (inactive); in assay [7], 12.2% (inactive); in assay [8] it was 15.9% (inactive). Further, the inhibition of aggregation in assay [2] is 7.4% (inactive). For the same compound, the nuclei count worked out at 104% in assay [2] and 92.1% in assay [3]. The fluorescence slope in assay [4] was -0.577 (inactive); in assay [6] it was 0.00686 (inactive). The NADPH fluorescence slope in assay [5] was -4.4e-05 (inactive).

Turning to `CC(=O)c1cc2c(=O)c3cc(C)ccc3oc2nc1C`, in assay [1], the cell count was determined as 410. The inhibition was 5.3% (inactive) in assay [1], -96.2% (inactive) in assay [3], -28.2% (inactive) in assay [7] and -91.3% (inactive) in assay [8]. Besides, in assay [2], the inhibition of aggregation is 7.1% (inactive). Also, the results for the nuclei count in assay [2] and in assay [3] were 93.5% and 187%, respectively. The fluorescence slope in assay [4] was -0.346 (inactive); in assay [6] it was 0.00597 (inactive). Moreover, the NADPH fluorescence slope in assay [5] is 5.2e-06 (inactive).

Consider `CCC1c2ccc(C)n2CCN1C(=O)Nc1ccccc1OC` (stereo not given), for which the cell count in assay [1] was 551. Moreover, the inhibition in assay [1] was -15.9% (inactive); in assay [3], -63.1% (inactive); in assay [7], 3.56% (inactive); in assay [8] it was 3.42% (inactive). For the same compound, the inhibition of aggregation in assay [2] is 0.1% (inactive). The nuclei count amounted to 112% in assay [2] and 116% in assay [3]. In addition, the fluorescence slope is -0.402 (inactive) in assay [4] and 0.00541 (inactive) in assay [6]. Moreover, the NADPH fluorescence slope in assay [5] was -6.4e-05 (inactive).

With `COc1ccc2cc(C#N)c(NC(C)C)nc2c1`, in assay [1], the cell count turned out to be 481. The inhibition in assay [1] is 3.6% (inactive); in assay [3], -23.1% (inactive); in assay [7], 8% (inactive); in assay [8] it was 23% (inactive). Moreover, the inhibition of aggregation in assay [2] is -25.6% (inactive). Moreover, the nuclei count came out at 96.4% in assay [2] and 108% in assay [3]. For the same compound, the figures for the fluorescence slope in assay [4] and in assay [6] were -0.495 (inactive) and 0.00581 (inactive), respectively. Also, in assay [5], the NADPH fluorescence slope was -0.000141 (inactive).

As for `Cc1occc1-c1nnc(SCC(=O)NCC2CCCO2)n1C` (stereo not given), the cell count in assay [1] was determined as 687. For the same compound, the inhibition was -0.3% (inactive) in assay [1], 40.7% (inactive) in assay [3], 16.7% (inactive) in assay [7] and 10.3% (inactive) in assay [8]. For the same compound, the inhibition of aggregation in assay [2] was -23% (inactive). Moreover, the nuclei count in assay [2] was found to be 120%; in assay [3] it was 95%. Also, the fluorescence slope in assay [4] is -0.521 (inactive); in assay [6], 0.0055 (inactive). The NADPH fluorescence slope in assay [5] was 0.00013 (inactive).

In the case of `COc1cccc(OCC(O)CN2CCN(CCO)CC2)c1` (stereo not given), the cell count in assay [1] came out at 383. For the same compound, the inhibition is -1% (inactive) in assay [1], -46.4% (inactive) in assay [3], 8.25% (inactive) in assay [7] and 13.5% (inactive) in assay [8]. Further, in assay [2], the inhibition of aggregation was -24.6% (inactive). The nuclei count in assay [2] was determined as 105%; in assay [3], 102%. The fluorescence slope was -0.475 (inactive) in assay [4] and 0.00352 (inactive) in assay [6]. Further, the NADPH fluorescence slope in assay [5] was -0.000292 (inactive).

In the case of `COC(=O)C1=C(C)OC(N)=C(C#N)C1c1ccccc1` (stereo not given), the cell count in assay [1] is 428. Further, the inhibition in assay [1] was 1.7% (inactive); in assay [3] it was -73.1% (inactive); in assay [7], 11.5% (inactive); in assay [8], 16.7% (inactive). The inhibition of aggregation in assay [2] was 5.6% (inactive). For the same compound, the nuclei count was 114% in assay [2] and 116% in assay [3]. The fluorescence slope in assay [4] was -0.568 (inactive); in assay [6] it was 0.0048 (inactive). For the same compound, in assay [5], the NADPH fluorescence slope was -6.5e-06 (inactive).

With `O=C(c1ccc(S(=O)(=O)N2CCOCC2)cc1)N1CCc2ccccc2C1`, the cell count in assay [1] is 401. The inhibition was -1% (inactive) in assay [1], -103% (inactive) in assay [3], 25.2% (inactive) in assay [7] and 18.8% (inactive) in assay [8]. The inhibition of aggregation in assay [2] is -27.5% (inactive). In addition, the nuclei count was found to be 103% in assay [2] and 118% in assay [3]. Moreover, the fluorescence slope in assay [4] is -0.469 (inactive); in assay [6], 0.00485 (inactive). Moreover, the NADPH fluorescence slope in assay [5] was -1.3e-05 (inactive).

In the case of `CC(=O)Nc1ccc(S(=O)(=O)N2CCSC2c2ccccc2)cc1` (stereo not given), the cell count in assay [1] amounted to 241. Besides, the inhibition in assay [1] was -12.1% (inactive); in assay [3], -34.7% (inactive); in assay [7], 18.3% (inactive); in assay [8], 22% (inactive). For the same compound, in assay [2], the inhibition of aggregation is -8.7% (inactive). Moreover, the results for the nuclei count in assay [2] and in assay [3] were 106% and 76.2%, respectively. The fluorescence slope in assay [4] is -0.552 (inactive); in assay [6], 0.00574 (inactive). Also, the NADPH fluorescence slope in assay [5] was -3.6e-05 (inactive).
